Test results reported in ChEMBL document CHEMBL4706729, “Discovery of the First Orally Available, Selective K1.1 Inhibitor: In Vitro and In Vivo Activity of an Oxadiazole Series” (ACS Med Chem Lett, 2021).

Legend:
[1] = Metabolic stability in human liver microsomes assessed as intrinsic clearance
[2] = Lipophilicity, log D of compound; assay type: physicochemical; conditions: octanol/water
[3] = Half life in CD-1 mouse at 0.5 mg/kg, iv; assay type: ADME, organism-based; conditions: in vivo
How it was run: (§1)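 CD-1 mice given a single 0.5 mg/kg IV dose in 10% DMSO, 10% Solutol, 80% water. Clearance, Vdss and half-life derived from plasma concentration–time data.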

[4] = Volume of distribution at steady state in CD-1 mouse at 0.5 mg/kg, iv; assay type: ADME, organism-based; conditions: in vivo, read-out: Vdss
How it was run: as §1

[5] = Free drug concentration in mouse brain harboring Kcnt1 L/L mutant at 30 mg/kg, sc; assay type: ADME, organism-based; conditions: in vivo
[6] = Free drug concentration in wildtype CD-1 mouse brain at 150 mg/kg, sc; conditions: in vivo
[7] = Clearance in CD-1 mouse at 0.5 mg/kg, iv; assay type: ADME, organism-based; conditions: in vivo
How it was run: as §1

[8] = Oral bioavailability in CD-1 mouse at 30 mg/kg; assay type: ADME, organism-based; conditions: in vivo

Row | SMILES | CLint [1] | logD [2] | also measured
1 | C[C@H](NC(=O)c1cc(C(F)(F)F)nn1C)c1nc(-c2ccnc(C3CC3)c2)no1 | < 9.6 µL/min/mg | 4.1 | –
2 | Cc1cc(-c2noc([C@H](C)NC(=O)c3cc(C(F)(F)F)nn3C)n2)ccn1 | < 9.6 µL/min/mg | 3.3 | –
3 | COCc1cc(-c2noc([C@H](C)NC(=O)c3cc(C(F)(F)F)nn3C)n2)ccn1 | < 9.6 µL/min/mg | 3 | –
4 | C[C@H](NC(=O)c1cc(C(F)(F)F)nn1C)c1nc(-c2ccnc(C(F)(F)F)c2)no1 | < 9.6 µL/min/mg | 3.6 | half-life [3]: > 20 h; Vd [4]: 1.88 L/kg; Drug uptake(free) [5]: 270 nM; Drug uptake [6]: 1204 nM; clearance [7]: 2 mL/min/kg; bioavailability [8]: 100%
5 | C[C@H](NC(=O)c1cc(C(F)(F)F)nn1C)c1nc(-c2ccnc(N(C)C)c2)no1 | 56 µL/min/mg | 3.9 | –
6 | CNc1cc(-c2noc([C@H](C)NC(=O)c3cc(C(F)(F)F)nn3C)n2)ccn1 | 28 µL/min/mg | 3.4 | –
7 | C[C@H](NC(=O)c1cc(C(F)(F)F)nn1C)c1nc(-c2ccnc(C(F)F)c2)no1 | < 9.6 µL/min/mg | 3.4 | –
8 | C[C@H](NC(=O)c1cc(C(F)(F)F)nn1C)c1nc(-c2ccnc(N3CCCC3)c2)no1 | 48 µL/min/mg | 4.2 | –
9 | COC(C)(C)c1cc(-c2noc([C@H](C)NC(=O)c3cc(C(F)(F)F)nn3C)n2)ccn1 | 21 µL/min/mg | 3.8 | –
10 | COc1cc(-c2noc([C@H](C)NC(=O)c3cc(C(F)(F)F)nn3C)n2)ccn1 | < 9.6 µL/min/mg | 3.4 | –
11 | COc1cc(-c2noc([C@H](C)NC(=O)c3cc(C(F)(F)F)nn3C)n2)cc(C)n1 | 10 µL/min/mg | 4.4 | –
